Results published in ChEMBL document CHEMBL1121611, “Synthesis and antileukemic activity of 1-methyl-2,5-diphenyl-3,4-bis(hydroxymethyl)-, 1,2,3-triphenyl-4,5-bis(hydroxymethyl)-, and 1-methyl-2,3-diphenyl-4,5-bis(hydroxymethyl)pyrrole bis(N-methylcarbamate)” (1980).

What was measured:
Format in all cases: functional, Mus musculus
P388 [1] = test: Toxicity against P388 Lymphocytic Leukemia and measured for number of mice survived after five days of 100 mg/kg drug administration out of 6 mice tested
In short: (§1)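 Male CD1F1 mice given ip ascitic fluid with ca. 6 × 10^6 P388 cells, then ip dosing in a distilled water-Tween 80 suspension, nine daily doses beginning 24 h post-inoculation. Surviving mice counted on day 5, i.e., 4 days after the first compound injection.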

P388 [2] = test: Toxicity against P388 Lymphocytic Leukemia and measured for number of mice survived after five days of 200 mg/kg drug administration out of 6 mice tested; in short: as §1
P388 [3] = test: Animal weight loss was tested for P388 Lymphocytic Leukemia and measured for change in weight, in treated and control mice at dose of 25 mg/kg; set-up: unit not given here
In short: (§2)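 P388 leukemia was induced by ip inoculation of ascitic fluid containing ca. 6 × 10^6 cells into male CD1F1 mice. Drug was given ip as a distilled water–Tween 80 suspension, nine daily doses starting 24 h after tumor inoculation. Body weight change was recorded on day 5, i.e. 4 days after the first injection, in treated and untreated control groups.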

P388 [4] = test: Animal weight loss was tested for P388 Lymphocytic Leukemia and measured for change in weight, in treated and control mice at dose of 100 mg/kg; set-up: unit not given here; in short: as §2
P388 [5] = test: Compound was tested against P388 Lymphocytic Leukemia for %survival of mice measured as treated versus control at dose of 25 mg/kg
In short: (§3)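 Male CD1F1 mice inoculated ip with ascitic fluid holding ca. 6 × 10^6 P388 cells. Drug given ip as a distilled water-Tween 80 suspension, nine daily doses starting 24 h after tumor inoculation. Median survival time of treated mice compared with untreated controls and expressed as % T/C; % T/C ≥ 120 counted as significant.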

P388 [6] = test: Compound was tested against P388 Lymphocytic Leukemia for %survival of mice measured as treated versus control at dose of 100 mg/kg; in short: as §3
P388 [7] = test: Toxicity was tested for P388 Lymphocytic Leukemia and measured for number of mice survived after five days of 25 mg/kg drug administration out of 6 mice tested; in short: as §1
P388 [8] = test: Compound was tested against P388 Lymphocytic Leukemia for %survival of mice measured as treated versus control at dose of 12.5 mg/kg; in short: as §3
P388 [9] = test: Compound was tested against P388 Lymphocytic Leukemia for %survival of mice measured as treated versus control at dose of 200 mg/kg; in short: as §3
P388 [10] = test: tested for toxity against P388 Lymphocytic Leukemia and measured for number of mice survived after five days of 12.5 mg/kg drug administration out of 6 mice tested; in short: as §1
P388 [11] = test: Compound was tested against P388 Lymphocytic Leukemia for %survival of mice measured as treated versus control at dose of 50 mg/kg; in short: as §3
P388 [12] = test: Animal weight loss was tested for P388 Lymphocytic Leukemia and measured for change in weight, in treated and control mice at dose of 200 mg/kg; in short: as §2
P388 [13] = test: Animal weight loss was tested for P388 Lymphocytic Leukemia and measured for change in weight, in treated and control mice at dose of 12.5 mg/kg; set-up: unit not given here; in short: as §2
P388 [14] = test: Animal weight loss was tested for P388 Lymphocytic Leukemia and measured for change in weight, in treated and control mice at dose of 50 mg/kg; set-up: unit not given here; in short: as §2
P388 [15] = test: Toxicity against P388 Lymphocytic Leukemia and measured for number of mice survived after five days of 50 mg/kg drug administration out of 6 mice tested; in short: as §1
P388 [16] = test: Toxicity against P388 Lymphocytic Leukemia and measured for number of mice survived after five days of 25 mg/kg drug administration out of 6 mice tested; in short: as §1
P388 [17] = test: Toxicity against P388 Lymphocytic Leukemia and measured for number of mice survived after five days of 12.5 mg/kg drug administration out of 6 mice tested; in short: as §1
P388 [18] = test: Animal weight loss was tested for P388 Lymphocytic Leukemia and measured for change in weight, in treated and controlled mice at dose of 20 mg/kg
P388 [19] = test: Toxicity against P388 Lymphocytic Leukemia and measured for number of mice survived after five days of 2.5 mg/kg drug administration out of 6 mice tested
P388 [20] = test: Animal weight loss was tested for P388 Lymphocytic Leukemia and measured for change in weight, in treated and control mice at dose of 5 mg/kg
P388 [21] = test: Toxicity against P388 Lymphocytic Leukemia and measured for change in weight, in treated and controlled mice at dose of 40 mg/kg
P388 [22] = test: Compound was tested against P388 Lymphocytic Leukemia for %survival of mice measured as treated versus control at dose of 5 mg/kg
P388 [23] = test: Compound was tested against P388 Lymphocytic Leukemia for %survival of mice measured as treated versus control at dose of 40 mg/kg
P388 [24] = test: Toxicity was tested for P388 Lymphocytic Leukemia and measured for number of mice survived after five days of 40 mg/kg drug administration out of 6 mice tested
P388 [25] = test: Compound was tested against P388 Lymphocytic Leukemia for %survival of mice measured as treated versus control at dose of 2.5 mg/kg
P388 [26] = test: Animal weight loss was tested for P388 Lymphocytic Leukemia and measured for change in weight, in treated and control mice at dose of 10 mg/kg
P388 [27] = test: Animal weight loss was tested for P388 Lymphocytic Leukemia and measured for change in weight, in treated and control mice at dose of 2.5 mg/kg
P388 [28] = test: Toxicity against P388 Lymphocytic Leukemia and measured for number of mice survived after five days of 5 mg/kg drug administration out of 6 mice tested
P388 [29] = test: Toxicity was tested for P388 Lymphocytic Leukemia and measured for number of mice survived after five days of 10 mg/kg drug administration out of 6 mice tested
P388 [30] = test: Compound was tested against P388 Lymphocytic Leukemia for %survival of mice measured as treated versus control at dose of 20 mg/kg
P388 [31] = test: Toxicity was tested for P388 Lymphocytic Leukemia and measured for number of mice survived after five days of 20 mg/kg drug administration out of 6 mice tested
P388 [32] = test: Compound was tested against P388 Lymphocytic Leukemia for %survival of mice measured as treated versus control at dose of 10 mg/kg
P388 [33] = test: Compound was tested against P388 Lymphocytic Leukemia for %survival of mice measured as treated versus control at dose of 6.25 mg/kg; in short: as §3
P388 [34] = test: Toxicity against P388 Lymphocytic Leukemia and measured for number of mice survived after five days of 6.25 mg/kg drug administration out of 6 mice tested; in short: as §1
P388 [35] = test: Animal weight loss was tested for P388 Lymphocytic Leukemia and measured for change in weight, in treated and control mice at dose of 6.25 mg/kg; in short: as §2
P388 [36] = test: Animal weight loss was tested for P388 Lymphocytic Leukemia and measured for change in weight, in treated and control mice at dose of 3.13 mg/kg; in short: as §2
P388 [37] = test: Compound was tested against P388 Lymphocytic Leukemia for %survival of mice measured as treated versus control at dose of 3.13 mg/kg; in short: as §3
P388 [38] = test: Animal weight loss was tested for P388 Lymphocytic Leukemia and measured for change in weight, in treated and control mice at dose of 1.56 mg/kg; in short: as §2
P388 [39] = test: Compound was tested against P388 Lymphocytic Leukemia for %survival of mice measured as treated versus control at dose of 1.56 mg/kg; in short: as §3
P388 [40] = test: Toxicity against P388 Lymphocytic Leukemia and measured for number of mice survived after five days of 3.13 mg/kg drug administration out of 6 mice tested; in short: as §1
P388 [41] = test: Toxicity against P388 Lymphocytic Leukemia and measured for number of mice survived after five days of 1.56 mg/kg drug administration out of 6 mice tested; in short: as §1
P388 [42] = test: Toxicity against P388 Lymphocytic Leukemia and measured for number of female mice survived after five days of 12.5 mg/kg drug administration out of 6 mice tested
P388 [43] = test: Toxicity against P388 Lymphocytic Leukemia and measured for number of female mice survived after five days of 6.25 mg/kg drug administration out of 6 mice tested
P388 [44] = test: Toxicity against P388 Lymphocytic Leukemia and measured for number of female mice survived after five days of 25 mg/kg drug administration out of 6 mice tested

SMILES: CNC(=O)OCc1c(-c2ccccc2)c(-c2ccccc2)n(-c2ccc(OC)cc2)c1COC(=O)NC
- No. of mice survived (P388 [1]): 6
- No. of mice survived (P388 [2]): 6
- Weight loss (P388 [3]): 0.5
- Weight loss (P388 [4]): -1
- T/C (P388 [5]): 119%
- T/C (P388 [6]): 124%
- No. of mice survived (P388 [7]): 6
- T/C (P388 [8]): 106%
- T/C (P388 [9]): 135%
- No. of mice survived (P388 [10]): 6
- T/C (P388 [11]): 119%
- Weight loss (P388 [12]): -1.3
- Weight loss (P388 [13]): 0.3
- Weight loss (P388 [14]): -0.8
- No. of mice survived (P388 [15]): 6

SMILES: CNC(=O)OCc1c(-c2ccccc2)c(-c2ccccc2)n(-c2ccccc2)c1COC(=O)NC
- No. of mice survived (P388 [1]): 6
- No. of mice survived (P388 [2]): 6
- Weight loss (P388 [3]): 0.1
- Weight loss (P388 [4]): -0.6
- No. of mice survived (P388 [16]): 6
- T/C (P388 [5]): 117%
- T/C (P388 [6]): 144%
- T/C (P388 [8]): 110%
- T/C (P388 [9]): 171%
- T/C (P388 [11]): 126%
- Weight loss (P388 [12]): -2.4
- No. of mice survived (P388 [17]): 6
- Weight loss (P388 [13]): -0.2
- Weight loss (P388 [14]): -1.1
- No. of mice survived (P388 [15]): 6

SMILES: CNC(=O)OCc1c(COC(=O)NC)c(-c2ccccc2)n(C)c1-c1ccccc1
- Weight loss (P388 [18]): -2.8
- No. of mice survived (P388 [19]): 6
- Weight loss (P388 [20]): -1
- Weight loss (P388 [21]): -4.4
- T/C (P388 [22]): 135%
- T/C (P388 [23]): 124%
- No. of mice survived (P388 [24]): 6
- T/C (P388 [25]): 135%
- Weight loss (P388 [26]): -2.1
- Weight loss (P388 [27]): -1.1
- No. of mice survived (P388 [28]): 6
- No. of mice survived (P388 [29]): 6
- T/C (P388 [30]): 205%
- No. of mice survived (P388 [31]): 6
- T/C (P388 [32]): 164%

SMILES: CNC(=O)OCc1c(COC(=O)NC)c(-c2ccccc2)n(C)c1C
- No. of mice survived (P388 [1]): 5
- Weight loss (P388 [3]): -3.9
- Weight loss (P388 [4]): -6
- No. of mice survived (P388 [16]): 6
- T/C (P388 [5]): 145%
- T/C (P388 [6]): <70%
- T/C (P388 [8]): 130%
- T/C (P388 [33]): 135%
- T/C (P388 [11]): 90%
- No. of mice survived (P388 [17]): 6
- Weight loss (P388 [13]): -3.3
- No. of mice survived (P388 [34]): 6
- Weight loss (P388 [14]): -4.6
- Weight loss (P388 [35]): -2.5
- No. of mice survived (P388 [15]): 6

SMILES: CNC(=O)OCc1c(-c2ccccc2)c(-c2ccccc2)n(C)c1COC(=O)NC
- Weight loss (P388 [36]): -0.8
- No. of mice survived (P388 [1]): 5
- T/C (P388 [37]): 128%
- Weight loss (P388 [3]): -3.2
- Weight loss (P388 [4]): -6.1
- No. of mice survived (P388 [16]): 6
- T/C (P388 [5]): 160%
- Weight loss (P388 [38]): -2.3
- T/C (P388 [39]): 102%
- T/C (P388 [8]): 164%
- No. of mice survived (P388 [40]): 6
- T/C (P388 [33]): 138%
- T/C (P388 [11]): 160%
- No. of mice survived (P388 [17]): 6
- No. of mice survived (P388 [41]): 6
- Weight loss (P388 [13]): -1.4
- No. of mice survived (P388 [34]): 6
- Weight loss (P388 [14]): -2.5
- Weight loss (P388 [35]): -1.1
- No. of mice survived (P388 [15]): 6

SMILES: CNC(=O)OCc1c(COC(=O)NC)c(C)n(-c2ccccc2)c1C
- No. of mice survived (P388 [42]): 5
- T/C (P388 [5]): 148%
- T/C (P388 [8]): 145%
- T/C (P388 [33]): 134%
- No. of mice survived (P388 [43]): 5
- No. of mice survived (P388 [44]): 6
